Drawing on ChEMBL document CHEMBL1789904, “Imaging of Plasmodium liver stages to drive next-generation antimalarial drug discovery” (Science, 2011), this text covers Schizont size and IC50 for 66 compounds.

pIC50: −log10 of the molar value.

For this experiment, the system named is Plasmodium yoelii. The experiment in a line: NOVARTIS: Antimalarial liver stage activity measured as reduction in Plasmodium yoelii schizont area in HepG2-A16-CD81 cells by immuno-fluorescence, and median schizont size at 10uM compound concentration. The experiment is classed as functional, organism-based. The note with it: for pIC50: Plasmodium yoelii, HepG2-A16-CD81. In short, it runs like this:
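Host and parasite nuclei stained with Hoechst 33342, parasites with αPyHSP70 antibody; 25 images per well by high-content imaging; median parasite (schizont) area measured by automated image analysis, ~50 schizonts per experiment, two or more independent experiments.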

What is called pIC50 is the negative decadic logarithm of the IC50, by convention in mol/L. A higher pIC50 goes with a small IC50. Consider `O=C(Cc1ccccc1)NC(c1ccc(Cl)cc1)c1ccc2cccnc2c1O` (stereo unspecified), for which the Schizont size is 17.33 um and the pIC50 was 6.72.

`CN1C(=O)N(C)C(NNC(N)=S)C1NNC(N)=S` (stereo unspecified): the Schizont size was 117.53 um and the pIC50 is 7.82.

As to `Cl.Fc1ccc(Nc2nc(NCc3ccco3)c3ccccc3n2)cc1`, the Schizont size is 45.3 um and the pIC50 is 7.13.

In turn, `CCN1CCN(c2cc(C)c3cc(NC(=O)c4cc(OC)cc(OC)c4)ccc3n2)CC1` had a Schizont size of 113.77 um and a pIC50 of 5.43.

The compound `O=c1c2c([nH]c3ccccc13)CCCCCC2` had a Schizont size of 42.48 um and a pIC50 of 6.14.

`COc1ccc(-c2c(C(F)(F)F)nn(C)c2NC(=O)Nc2ccc(F)cc2F)cc1` showed a Schizont size of 103.33 um and a pIC50 of 5.46.

`COc1ccc(NC(=O)COc2ccccc2C(C)C)c(OC)c1` had a Schizont size of 202.59 um and a pIC50 of less than 5.00.

Compound `CCN(CC)c1ccc(NC(=O)c2cccs2)cc1` showed a Schizont size of 54.07 um and a pIC50 of 6.40.

Compound `CCC[n+]1cccc2ccc3cccnc3c21` had a Schizont size of 43.42 um and a pIC50 of 6.04.

For `O=C(C1CC1)N1CCc2cc(Br)cc(S(=O)(=O)N3CCCC3)c21`, the Schizont size is given as 164.5 um and the pIC50 was less than 5.00.

In turn, `CCOC(=O)c1cn(CC)c2cc(N(C)CCc3ccc(OC)c(OC)c3)c(F)cc2c1=O` had a Schizont size of 23.69 um and a pIC50 of 7.38.

`CCN1/C(=C/c2ccc3ccccc3[n+]2CC)Sc2sc3ccccc3c21` had a Schizont size of 32.77 um and a pIC50 of 8.21.

The compound `COc1ccc(-c2n(C)c3ccccc3[n+]2CC(=O)OC2CC(C)CCC2C(C)C)cc1.[Cl-]` (stereo unspecified) gave a Schizont size of 14.3 um and a pIC50 of 6.81.

`O=C(O)Cn1cnc2nc3n(c2c1=O)CCC3` gave a Schizont size of 183.18 um and a pIC50 of less than 6.11.

The compound `CCN(CC)CCCN(Cc1cc2cc(OC)c(OC)cc2[nH]c1=O)C(=S)Nc1cccc(Cl)c1` gave a Schizont size of 60.54 um and a pIC50 of 6.79.

Take `CCOC(=O)c1ccc(OCC2c3cc(OC)c(OC)cc3CCN2C(=O)c2ccc([N+](=O)[O-])cc2)cc1` (stereo unspecified): the Schizont size is recorded as 226.39 um and the pIC50 was less than 5.00.

Take `COc1cccc(Nc2nc(NCCO)c3ccccc3n2)c1.Cl`: the Schizont size amounted to 54.9 um and the pIC50 is 7.21.

The compound `O=[N+]([O-])c1cc(C(F)(F)F)ccc1N1CCCN(C(=S)Nc2ccccc2)CC1` showed a Schizont size of 93.73 um and a pIC50 of 5.65.

Take `CCCCCCN(C(=O)c1ccc(C(C)(C)C)cc1)C(CC)c1nc2ccccc2c(=O)n1-c1ccc(F)cc1` (stereo unspecified): the pIC50 was less than 5.16.

Compound `COC(=O)c1ccc(C2C3=C(O)CC(c4ccco4)CC3=Nc3ccccc3N2C(=O)c2ccccc2)cc1` (stereo unspecified) gave a Schizont size of 140.38 um and a pIC50 of less than 5.32.

Take `CC(C)(C)c1ccc(Oc2ccc(N3C(=O)C4CC=CCC4C3=O)cc2)cc1` (stereo unspecified): the Schizont size is 180.99 um and the pIC50 is less than 5.00.

With `Cc1ccc(-c2cn3c([n+]2-c2ccc(C)cc2)CCCCC3)cc1`, the Schizont size was determined as 27.24 um and the pIC50 was 6.84.

`COC(=O)c1cc(NC(=S)NC(=O)c2c(OC)cccc2OC)cc(C(=O)OC)c1` gave a Schizont size of 216.06 um and a pIC50 of less than 5.00.

Compound `CCOC(=O)c1cnc2ccc(OC)cc2c1NCc1cccs1` showed a Schizont size of 31.63 um and a pIC50 of 6.72.

The compound `CC1(C)N=C(N)N=C(N)N1c1ccc(Cl)cc1.Cl` [CHLORCYCLOGUANIL HYDROCHLORIDE] gave a Schizont size of 33.09 um and a pIC50 of 8.59.

In turn, `COc1ccc2nc(C)cc(Nc3ccc(Oc4ccc(Cl)c5ccccc45)c(Cl)c3)c2c1` showed a Schizont size of 22.65 um and a negative logarithm of the IC50 (pIC50) of 6.57.

`CCCCCCOc1ccc(C(C)=NNC2=NCCN2)cc1[N+](=O)[O-]` gave a Schizont size of 60.96 um and a pIC50 of 6.11.

Turning to `Cc1nc2ccc(NC(=O)C3CC3)cc2c(=O)n1Cc1ccc(Cl)cc1`, the pIC50 is less than 5.00.

The compound `COC(=O)C1=CNC=C(C(=O)OC)C1c1cc(OC)c(OC)c(OC)c1` showed a Schizont size of 216.47 um and a pIC50 of less than 5.00.

As for `Cc1ccc(-n2c(-c3ccccc3)cc(C=NNC(=O)c3cccc(O)c3)c2-c2ccccc2)cc1`, the Schizont size is listed as 26.72 um and the pIC50 is 7.69.

In turn, `CCOC(=O)C1=C(C)NC2=C(C(=O)C(C(=O)OCC)C(c3ccccc3OC)C2)C1c1ccc([N+](=O)[O-])cc1` (stereo unspecified) showed a Schizont size of 76.3 um and a pIC50 of 6.47.

In the case of `Cc1ccnc(NC(c2ccc3ccccc3c2)c2ccc3cccnc3c2O)c1` (stereo unspecified), the Schizont size is listed as 26.72 um and the pIC50 was 6.25.

Turning to `N=c1c2c(n(Cc3ccc(Cl)cc3)c3c1CCC3)CCC2`, the Schizont size amounted to 32.57 um and the pIC50 was 7.04.

For the compound `CCc1nc(N)nc(N)c1-c1ccc(Cl)cc1` [PYRIMETHAMINE], the Schizont size came to 37.58 um and the pIC50 is 8.67.

`C=CCc1c(C)nc2ccc(Br)cc2c1O` showed a Schizont size of 32.46 um and a pIC50 of 6.74.

Consider `c1ccc(OCCOc2ccc(Nc3c4ccccc4nc4ccccc34)cc2)cc1`, for which the Schizont size is reported as 41.33 um and the pIC50 is 6.25.

As to `Cc1cccc(C(=O)NCc2nnc(S)n2-c2cccc(C(F)(F)F)c2)c1`, the Schizont size was found to be 210.73 um and the pIC50 is less than 5.00.

In the case of `Cc1nc([P+](c2ccccc2)(c2ccccc2)c2ccccc2)c(SCc2ccccc2)o1.[O-][Cl+3]([O-])([O-])[O-]`, the Schizont size turned out to be 31.83 um and the pIC50 was 7.47.

In turn, `Cc1nc([P+](c2ccccc2)(c2ccccc2)c2ccccc2)c(N2CCCCC2)o1` showed a Schizont size of 25.57 um and a pIC50 of 7.08.

In the case of `CCCc1nc2ccc(NC(=O)c3ccccc3F)cc2c(=O)n1Cc1ccc(-c2ccccc2)cc1`, the pIC50 is 5.76.

As for `O=C(Nc1ccc2oc(-c3cccc4ccccc34)nc2c1)c1ccc([N+](=O)[O-])o1`, the Schizont size was determined as 13.99 um and the pIC50 is 7.14.

Regarding `CCCC(=O)NC(c1ccc(Cl)cc1)c1ccc2cccnc2c1O` (stereo unspecified), the Schizont size stood at 14.09 um and the negative-log IC50 (pIC50) was 6.72.

The compound `CN1CCN(c2ccc(Nc3c4ccccc4nc4ccccc34)cc2)CC1` showed a Schizont size of 45.82 um and a pIC50 of 6.26.

On to `CC(=O)N(C1=C(N2CCOCC2)C(=O)c2ccccc2C1=O)c1ccc(I)cc1`, for which the Schizont size is recorded as 50.1 um and the pIC50 is 6.22.

With `CCCc1c(C)nc2ccccc2c1O`, the Schizont size stood at 34.55 um and the pIC50 was 6.55.

The compound `Cc1oc2c(c1C(=O)NCC1CCCO1)C(=O)c1ccccc1C2=O` (stereo unspecified) showed a Schizont size of 21.4 um and a pIC50 of 6.72.

`CCCN(CCC)[P+](CCC)(c1ccc([P+](CCC)(N(CCC)CCC)N(CCC)CCC)cc1)N(CCC)CCC` gave a Schizont size of 28.29 um and a pIC50 of 6.55.

Take `c1ccc(Nc2ccnc(Nc3ccccc3)n2)cc1`: the Schizont size turned out to be 92.37 um and the pIC50 is 5.83.

Regarding `CC1(C)N=C(N)N=C(N)N1c1ccc(F)cc1.Cl`, the Schizont size came to 38.93 um and the pIC50 was 7.72.

As to `CCCCCCN(C(=O)COc1ccccc1)C(CC)c1nc2ccccc2c(=O)n1-c1cccc(Cl)c1` (stereo unspecified), the pIC50 was less than 5.00.

`Nc1cccc(C(=O)Nc2ccc(Oc3cccc(Oc4ccc(NC(=O)c5cccc(N)c5)cc4)c3)cc2)c1`: the Schizont size is on record as 90.81 um and the pIC50 was 5.75.

The compound `CCCCCCOc1ccc(NC(=O)c2cccs2)cc1` had a Schizont size of 27.87 um and a pIC50 of 6.86.

`O=c1c2c([nH]c3ccccc13)CCCCCCCCCC2` gave a Schizont size of 25.15 um and a pIC50 of 7.00.

As for `COC(=O)c1c(-c2c(Cl)cccc2Cl)noc1NC(=O)NN1CCCCC1`, the Schizont size came out at 75.67 um and the pIC50 was 6.19.

With `O=c1c2ccccc2[nH]c2ccc(I)cc12`, the Schizont size turned out to be 24.95 um and the pIC50 is 6.98.

The compound `O=C(c1cc2nc(-c3ccccc3)cc(C(F)(F)F)n2n1)N1CCN(Cc2ccccc2)CC1` gave a Schizont size of 148.94 um and a pIC50 of less than 5.00.

As for `NC(Cc1ccccc1)C(=O)N1CCn2c(nc(-c3ccccc3)c2Nc2ccc3c(c2)OCO3)C1` (stereo unspecified), the pIC50 was 8.73.

The compound `Cl.Fc1ccccc1Nc1nc(NCc2ccccc2)c2ccccc2n1` showed a Schizont size of 37.58 um and a pIC50 of 6.16.

Take `Cc1ccc(-c2cc(C(=O)OCC(=O)c3cccc([N+](=O)[O-])c3)c3cc(C)ccc3n2)cc1`: the Schizont size came to 180.05 um and the pIC50 is less than 5.00.

With `CCCN[P+](CC(C)C)(NCCC)NCCC`, the Schizont size is 27.24 um and the pIC50 is 6.55.

`CCCc1ccc(C(=O)NC(=O)c2ccccc2O)cc1` gave a Schizont size of 23.17 um and a pIC50 of 8.38.

`Cc1nc2ccccc2c(O)c1CC=C(Cl)Cl` showed a Schizont size of 43.21 um and a pIC50 of 6.89.

Consider `c1ccc(-c2ccc(-c3ccccn3)nc2)nc1`, for which the Schizont size was determined as 22.34 um and the pIC50 was 7.40.

`CC(Oc1ccc(Cl)cc1Cl)c1nc(-c2ccc(NC(=O)c3cccs3)cc2)no1` (stereo unspecified) had a Schizont size of 21.92 um and a pIC50 of 6.94.

On to `CCCCCCCC[n+]1c(C)n(C)c2cc(Cl)c(Cl)cc21.[I-]`, for which the Schizont size was found to be 40.39 um and the pIC50 is 6.38.

The compound `O=C1N(Cc2cc3ccccc3s2)CC2CN(Cc3ccsc3)CCN12` (stereo unspecified) had a pIC50 of 7.59.
